This note sets out measurements from ChEMBL document CHEMBL1128560, “Synthesis and structure-activity relationships of analogs of 2'-deoxy-2'-(3-methoxybenzamido)adenosine, a selective inhibitor of trypanosomal glycosomal glyceraldehyde-3-phosphate dehydrogenase” (J Med Chem, 1995).

By IC50 is commonly meant the concentration that gives 50% inhibition. Read a high IC50 as a need for much substance.

Experiment [1] is described as follows: TInhibition of glyceraldehyde-3-phosphate dehydrogenase in Leishmania mexicana. In short, it runs like this: (§1)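 Enzyme sources: human erythrocyte GAPDH, glycosomal GAPDH from T. brucei, and glycosomal GAPDH from L. mexicana. IC50 is the inhibitor concentration at which 50% of enzyme activity remains. Poorly soluble compounds were not tested above their solubility limit, and the remaining activity at that level was recorded instead.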

Experiment [2] in a line: Inhibition of glyceraldehyde-3-phosphate dehydrogenase in Trypanosoma brucei. Summed up:
as §1

For experiment [3], the target named is Glyceraldehyde-3-phosphate dehydrogenase (Homo sapiens, UniProt P04406). Nature of the experiment: Inhibition of Glyceraldehyde-3-phosphate dehydrogenase in human erythrocytes. The experiment is classed as cell-based. Summed up:
as §1

Where only a bound is given, the exact number is not on record here.

Glyceraldehyde-3-phosphate dehydrogenase, sequence (P04406 whole entry): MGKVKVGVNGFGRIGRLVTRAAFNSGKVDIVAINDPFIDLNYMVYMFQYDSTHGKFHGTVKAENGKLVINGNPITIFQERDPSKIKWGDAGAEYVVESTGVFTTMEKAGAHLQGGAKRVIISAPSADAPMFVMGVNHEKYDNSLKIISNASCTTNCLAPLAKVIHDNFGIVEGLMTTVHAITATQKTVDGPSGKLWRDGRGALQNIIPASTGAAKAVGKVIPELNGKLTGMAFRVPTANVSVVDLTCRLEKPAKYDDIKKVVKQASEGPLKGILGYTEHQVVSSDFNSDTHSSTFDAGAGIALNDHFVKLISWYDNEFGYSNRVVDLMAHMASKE

In the case of `Nc1ncnc2c1ncn2CCNC(=O)c1cccc(Cl)c1`, the IC50 in experiment [1] and in experiment [2] was greater than 4000 µM throughout.
`Nc1ncnc2c1ncn2CCNC(=O)c1cccc(F)c1`: the IC50 in experiment [1] and in experiment [2] was greater than 4000 µM each time.
As to `NCCn1c(-c2cccs2)nc2c(N)ncnc21`, the IC50 in experiment [3] turned out to be 1800 µM; in experiment [1], 1600 µM; in experiment [2] it was 1800 µM.
`Nc1ncnc2c1ncn2[C@@H]1CCC[C@H]1NC(=O)c1cccc(Br)c1`: the IC50 in experiment [3] was 1500 µM; in experiment [1], 700 µM; in experiment [2], 1500 µM.
As for `Cc1ccc(C(=O)NCCn2cnc3c(N)ncnc32)cc1`, the values for the 50% inhibitory concentration (IC50) in experiment [1] and in experiment [2] were greater than 4000 µM and greater than 2000 µM, respectively.
As to `Nc1ncnc2c1nc(-c1cccs1)n2[C@@H]1O[C@H](CO)[C@@H](O)[C@H]1O`, the 50% inhibitory concentration (IC50) in experiment [3] came out at 1300 µM; in experiment [1], 500 µM; in experiment [2] it was 600 µM.
For `COc1cccc(C(=O)N[C@@H]2[C@H](O)[C@@H](CO)O[C@H]2n2cnc3c(N)ncnc32)c1` the same measures were greater than 10000 µM, 300 µM and 2200 µM.
For `COc1nc2c(N)ncnc2n1[C@@H]1O[C@H](CO)[C@@H](O)[C@H]1NC(=O)c1ccccc1` the same measures were greater than 10000 µM, 9000 µM and 9000 µM.
In the case of `Nc1ncnc2c1nc(-c1cccs1)n2[C@@H]1O[C@H](CO)[C@@H](O)[C@H]1NC(=O)c1ccccc1`, the 50% inhibitory concentration (IC50) in experiment [3] stood at 1200 µM; in experiment [1], 500 µM; in experiment [2] it was 1200 µM.
Consider `Nc1ncnc2c1ncn2[C@@H]1O[C@H](CO)[C@@H](O)[C@H]1NCc1ccccc1`, for which the IC50 in experiment [3], in experiment [1] and in experiment [2] was greater than 10000 µM each time.
For `Nc1ncnc2c1ncn2[C@@H]1O[C@H](CO)[C@@H](O)[C@H]1NC(=O)c1ccc2[nH]cnc2c1`, the IC50 in experiment [3] was greater than 10000 µM; in experiment [1] it was 3000 µM; in experiment [2] it was 3000 µM.
Turning to `Nc1ncnc2c1ncn2[C@@H]1O[C@H](CO)[C@@H](O)[C@H]1NC(=O)c1cccc(Cl)c1`, the IC50 in experiment [3] is greater than 2000 µM; in experiment [1], 200 µM; in experiment [2] it was 500 µM.
`CCOc1cccc(C(=O)N[C@@H]2[C@H](O)[C@@H](CO)O[C@H]2n2cnc3c(N)ncnc32)c1`: the IC50 in experiment [3] turned out to be 600 µM; in experiment [1] it was 400 µM; in experiment [2] it was 500 µM.
Consider `Nc1ncnc2c1ncn2[C@@H]1O[C@H](CO)[C@@H](O)[C@H]1NC(=O)c1ccc(-c2ccccc2)cc1`, for which the values for the IC50 in experiment [3], in experiment [1] and in experiment [2] were 400 µM, 200 µM and 200 µM, respectively.
As for `Nc1ncnc2c1ncn2[C@@H]1O[C@H](CO)[C@@H](O)[C@H]1NC(=O)c1ccc2cccnc2c1`, the half-maximal inhibitory concentration (IC50) in experiment [3] is greater than 2000 µM; in experiment [1] it was 500 µM; in experiment [2], 1000 µM.
For `CC(C)COC(=O)N[C@@H]1[C@H](O)[C@@H](CO)O[C@H]1n1cnc2c(N)ncnc21` the same measures were greater than 10000 µM, greater than 10000 µM and greater than 10000 µM.
In the same order, the values of `COc1cccc(C(=O)N[C@@H]2[C@H](O)[C@@H](CO)O[C@H]2n2cnc3c(N)nc(C)nc32)c1` are greater than 10000 µM, greater than 10000 µM and greater than 10000 µM.
On to `Nc1ncnc2c1nc(Br)n2[C@@H]1O[C@H](CO)[C@@H](O)[C@H]1NC(=O)c1ccccc1`, for which the results for the IC50 in experiment [3], in experiment [1] and in experiment [2] were greater than 10000 µM, 3000 µM and 6300 µM, respectively.
For `Cc1nc(N)c2[nH]cnc2n1` the same measures were greater than 10000 µM, 6000 µM and 8000 µM.
On to `Nc1ncnc2c1nc(-c1cccs1)n2CCNCc1ccccc1`, for which the figures for the 50% inhibitory concentration (IC50) in experiment [3], in experiment [1] and in experiment [2] were 600 µM, 400 µM and 500 µM, respectively.
Consider `Nc1ncnc2c1ncn2[C@@H]1CCC[C@H]1NC(=O)c1ccccc1`, for which the IC50 in experiment [1] and in experiment [2] was greater than 4000 µM each time.
As to `COc1cccc(C(=O)N[C@@H]2CCC[C@H]2n2cnc3c(N)ncnc32)c1`, the IC50 was greater than 5000 µM in experiment [1] and greater than 4000 µM in experiment [2].
For `Nc1ncnc2c1ncn2[C@@H]1CCC[C@H]1NC(=O)c1cccc(Cl)c1` the same measures were greater than 2000 µM and greater than 4000 µM.
In the case of `Nc1ncnc2c1nc(Sc1ncccn1)n2C1O[C@H](CO)[C@@H](O)[C@H]1O` (stereo partly drawn), the IC50 was 8000 µM in experiment [3], 4000 µM in experiment [1] and 2000 µM in experiment [2].
For `Nc1ncnc2c1ncn2C1O[C@H](CNC(=O)C(c2ccccc2)c2ccccc2)[C@@H](O)[C@H]1O` (stereo partly drawn) the same measures were 250 µM, 250 µM and 250 µM.
Regarding `Nc1ncnc2c1nc(SC1CCCCC1)n2C1O[C@H](CO)[C@@H](O)[C@H]1O` (stereo partly drawn), the 50% inhibitory concentration (IC50) in experiment [3] was greater than 2000 µM; in experiment [1], greater than 2000 µM; in experiment [2], greater than 1000 µM.
On to `CCc1ccc(-c2ccc(C(=O)NC[C@H]3OC(n4cnc5c(N)ncnc54)[C@H](O)[C@@H]3O)cc2)cc1` (stereo partly drawn), for which the IC50 in experiment [3] was greater than 2000 µM; in experiment [1], 750 µM; in experiment [2] it was greater than 1000 µM.
As for `Nc1ncnc2c1ncn2[C@@H]1O[C@H](CO)[C@@H](O)[C@H]1O` [ADENOSINE], the half-maximal inhibitory concentration (IC50) in experiment [3] amounted to 35000 µM; in experiment [1] it was 50000 µM; in experiment [2], 100000 µM.
